# Laboratory results published in ChEMBL document CHEMBL1687796, “Synthesis and spectrum of the neoglycoside ACHN-490” (2010).
# How the values were obtained:
# Klebsiella pneumoniae [1] = assay: Antibacterial activity against aminoglycoside-resistant Klebsiella pneumoniae expressing AAC(3)-4 by broth microdilution method; assay type: functional
# Outline: (§1)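 Clinical aminoglycoside-resistant isolates were each carrying a single aminoglycoside-modifying enzyme. […] MICs were determined by CLSI broth microdilution.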
# Escherichia coli [2] = assay: Antibacterial activity against aminoglycoside-resistant Escherichia coli expressing ANT(3)-2 by broth microdilution method; assay type: functional; outline: as §1
# Klebsiella pneumoniae [3] = assay: Antibacterial activity against Klebsiella pneumoniae ATCC 10031 by broth microdilution method; assay type: functional
# Outline: (§2)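 MICs were measured by broth microdilution following CLSI guidance. The strains formed a 25-strain screening panel with diverse aminoglycoside resistance mechanisms. The panel included Gram-negative and S. aureus strains carrying key aminoglycoside-modifying enzymes, strains with altered permeability or efflux, and an armA ribosomal methyltransferase strain.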
# Providencia stuartii = assay: Antibacterial activity against aminoglycoside-resistant Providencia stuartii expressing AAC(2')-1 by broth microdilution method
# Escherichia coli [4] = assay: Antibacterial activity against aminoglycoside-resistant Escherichia coli expressing AAC(3)-2 by broth microdilution method; assay type: functional; outline: as §1
# Klebsiella oxytoca [5] = assay: Antibacterial activity against aminoglycoside-resistant Klebsiella oxytoca expressing AAC(3)-2 by broth microdilution method; assay type: functional; outline: as §1
# Acinetobacter baumannii [6] = assay: Antibacterial activity against aminoglycoside-resistant Acinetobacter baumannii expressing […] by broth microdilution method; assay type: functional; outline: as §1
# Klebsiella pneumoniae [7] = assay: Antibacterial activity against aminoglycoside-resistant Klebsiella pneumoniae expressing AAC(3)-1 by broth microdilution method; assay type: functional; outline: as §1
# Escherichia coli [8] = assay: Antibacterial activity against Escherichia coli by broth microdilution method; assay type: functional
# Outline: (§3)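 MICs were determined by CLSI broth microdilution against clinical isolate panels that included aminoglycoside-resistant isolates. […] MIC90 was derived per group and not calculated when n was <10. Imipenem, ceftobiprole, ciprofloxacin and tigecycline MICs were also determined for the resistant isolates.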
# Enterobacter cloacae = assay: Antibacterial activity against aminoglycoside-resistant Enterobacter cloacae expressing AAC(6')-1 by broth microdilution method; assay type: functional; outline: as §1
# Klebsiella oxytoca [9] = assay: Antibacterial activity against aminoglycoside-resistant Klebsiella oxytoca expressing AAC(6')-1 by broth microdilution method; assay type: functional; outline: as §1
# Acinetobacter baumannii [10] = assay: Antibacterial activity against Acinetobacter baumannii ATCC 19606 by broth microdilution method; assay type: functional; details: ATCC 19606 = CIP 70.34 = JCM 6841; outline: as §2
# Acinetobacter baumannii [11] = assay: Antibacterial activity against aminoglycoside-susceptible Acinetobacter baumannii by broth microdilution method; assay type: functional
# Klebsiella aerogenes = assay: Antibacterial activity against aminoglycoside-resistant Enterobacter aerogenes expressing AAC(3)-2 by broth microdilution method; assay type: functional; outline: as §1
# Pseudomonas aeruginosa [12] = assay: Antibacterial activity against Pseudomonas aeruginosa expressing mexXY operon by broth microdilution method; assay type: functional; outline: as §2
# Pseudomonas aeruginosa [13] = assay: Antibacterial activity against Pseudomonas aeruginosa expressing ANT(4')-2 by broth microdilution method; assay type: functional; outline: as §2
# Staphylococcus aureus = assay: microbe, parasite or virus in culture; details: ATCC 29213
# Escherichia coli [14] = assay: Antibacterial activity against aminoglycoside-resistant Escherichia coli expressing ANT(2'')-I by broth microdilution method
# Serratia sp. = assay: Antibacterial activity against Serratia spp. by broth microdilution method; assay type: functional; details: Serratia sp. (in: enterobacteria); outline: as §3
# [15] = system: Staphylococcus epidermidis; assay: Antibacterial activity against aminoglycoside-resistant Staphylococcus epidermidis expressing APH(2'') + AAC(6')-1 by broth microdilution method; assay type: functional; outline: as §1
# Escherichia coli [16] = assay: Antibacterial activity against aminoglycoside-resistant Escherichia coli expressing ANT(2'')-1 by broth microdilution method; assay type: functional; outline: as §1
# Escherichia coli [17] = assay: Antibacterial activity against aminoglycoside-resistant Escherichia coli expressing AAC(3)-2 by broth microdilution method
Structure (SMILES),MIC (Klebsiella pneumoniae [1]) [µg/mL],MIC (Klebsiella pneumoniae [3]) [µg/mL],MIC (Providencia stuartii) [µg/mL],MIC (Escherichia coli [4]) [µg/mL],MIC (Klebsiella oxytoca [5]) [µg/mL],MIC (Acinetobacter baumannii [6]) [µg/mL],MIC (Klebsiella pneumoniae [7]) [µg/mL],MIC50 (Escherichia coli [8]) [µg/mL],MIC90 (Escherichia coli [8]) [µg/mL],MIC (Enterobacter cloacae) [µg/mL],MIC (Klebsiella oxytoca [9]) [µg/mL],MIC (Acinetobacter baumannii [10]) [µg/mL],MIC (Acinetobacter baumannii [11]) [µg/mL],MIC (Klebsiella aerogenes) [µg/mL],MIC (Pseudomonas aeruginosa [12]) [µg/mL],MIC (Pseudomonas aeruginosa [13]) [µg/mL],MIC (Staphylococcus aureus) [µg/mL],MIC (Escherichia coli [14]) [µg/mL],MIC50 (Serratia sp.) [µg/mL],MIC [15] [µg/mL],other results
CN[C@@H]1[C@@H](O)[C@@H](O[C@@H]2[C@@H](O)[C@H](O[C@H]3OC(CNCCO)=CC[C@H]3N)[C@@H](N)C[C@H]2NC(=O)[C@@H](O)CCN)OC[C@]1(C)O [PLAZOMICIN],1,0.25,> 64,1,1,4,1,1,2,1,1,8,4,1,8,4,1,1,1,1,MIC (Escherichia coli [2]): 2 µg/mL; MIC (Escherichia coli [16]): 1 µg/mL
NCC[C@H](O)C(=O)N[C@@H]1C[C@H](N)[C@@H](O[C@H]2O[C@H](CN)[C@@H](O)[C@H](O)[C@H]2O)[C@H](O)[C@H]1O[C@H]1O[C@H](CO)[C@@H](O)[C@H](N)[C@H]1O [AMIKACIN],2,0.5,8,4,4,4,4,16,32,30,30,16,2,4,4,32,4,2,8,18,MIC (Escherichia coli [17]): 4 µg/mL; MIC (Escherichia coli [16]): 4 µg/mL
